Laboratory results: ChEMBL document CHEMBL4038330, “Discovery of Potent Orally Active Protease-Activated Receptor 1 (PAR1) Antagonists Based on Andrographolide” (J Med Chem, 2017)

Key:
[1] = tested on: Plasma; test: Drug metabolism in Wistar rat plasma assessed as [M2+O-2H] metabolite formation at 5 mg/kg, po administered as single dose measured at 3 hrs post dose by LC-HRMS analysis; assay type: ADME, organism-based; details: in vivo
Method in brief: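 Rats dosed orally at 10 mg/kg or 5 mg/kg. Plasma taken at 3.0 h after dosing. Parent and metabolites detected by extracted ion chromatograms.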

[2] = tested on: Platelet; test: Effect on collagen-stimulated platelet aggregation in human platelet-rich plasma up to 10 uM preincubated for 20 mins followed by collagen stimulation measured after 5 mins by aggregometric analysis; assay type: ADME, cell-based
Method in brief: (§1)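 Human platelet-rich plasma stimulated with TRAP 15 µM, ADP 10 µM or collagen 5 µg/mL. ADP and collagen tests went up to 10 µM compound. Three separate experiments per agonist. Mean IC50 taken from IC50s of the independent experiments; values given as median ± SD.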

[3] = tested on: Rattus norvegicus; test: Toxicity in Wistar rat assessed as body weight at 1 mg/kg, iv administered as bolus dose measured up to 24 hrs post dose; assay type: organism-based; details: in vivo
Method in brief: (§2)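 Male Wistar rats, n = 6 per group, given 1 mg/kg intravenously or 5 mg/kg intragastrically. Blood concentrations followed over 24 h. Non-compartmental analysis; values as median ± SD. Bioavailability from oral versus intravenous exposure.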

[4] = tested on: Rattus norvegicus; test: AUMC (0 to infinity) in Wistar rat at 5 mg/kg, po measured up to 24 hrs post dose by HPLC-MS/MS analysis; assay type: ADME, organism-based; details: in vivo; method in brief: as §2
[5] = tested on: Cavia porcellus; test: In vivo antagonist activity at PAR1 in guinea pig assessed as inhibition of TRAP-stimulated platelet aggregation at 30 mg/kg, po pretreated for 2 hrs followed by TRAP stimulation measured after 5 mins; assay type: functional
[6] = tested on: Platelet; test: Effect on ADP-stimulated platelet aggregation in human platelet-rich plasma up to 10 uM preincubated for 20 mins followed by ADP stimulation measured after 5 mins by aggregometric analysis; assay type: ADME, cell-based; method in brief: as §1
[7] = Tmax in Wistar rat at 1 mg/kg, iv administered as bolus dose measured up to 24 hrs post dose by HPLC-MS/MS analysis; assay type: ADME, organism-based; details: in vivo; method in brief: as §2
[8] = Apparent clearance in Wistar rat at 1 mg/kg, iv administered as bolus dose measured up to 24 hrs post dose by HPLC-MS/MS analysis; assay type: ADME, organism-based; details: in vivo, read-out: CL(app) (converted); method in brief: as §2
[9] = tested on: Rattus norvegicus; test: Toxicity in Wistar rat assessed as behavioral abnormalities at 1 mg/kg, iv measured up to 24 hrs post dose; assay type: organism-based; details: in vivo
Method in brief: (§3)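 Male Wistar rats given 1 mg/kg iv or 5 mg/kg intragastrically. Behaviour observed for abnormalities over the 24 h sampling period.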

[10] = AUC (0 to infinity) in Wistar rat at 1 mg/kg, iv administered as bolus dose measured up to 24 hrs post dose by HPLC-MS/MS analysis; assay type: ADME, organism-based; parameters: dose 1 mg/kg, time infinity, route intravenous; details: in vivo
Method in brief: (§4)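 Male Wistar rats, n = 6 per group, dosed intragastrically at 5 mg/kg or intravenously at 1 mg/kg. Blood concentrations followed over 24 h. Parameters from non-compartmental analysis, reported as median ± SD.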

[11] = AUC (0 to infinity) in Wistar rat at 5 mg/kg, po measured up to 24 hrs post dose by HPLC-MS/MS analysis; assay type: ADME, organism-based; parameters: dose 5 mg/kg, time infinity, route oral; details: in vivo; method in brief: as §4
[12] = molecular target: T1, Proteinase-activated receptor 1 (Homo sapiens, UniProt P25116); test: Antagonist activity at human PAR1 expressed in HEK293 cells co-expressing Galpha15 assessed as inhibition of haTRAP-induced calcium mobilization preincubated for 15 mins followed by haTRAP addition by calcium-4 dye based FLIPR assay; assay type: functional, cell-based
T1 sequence (P25116 whole entry): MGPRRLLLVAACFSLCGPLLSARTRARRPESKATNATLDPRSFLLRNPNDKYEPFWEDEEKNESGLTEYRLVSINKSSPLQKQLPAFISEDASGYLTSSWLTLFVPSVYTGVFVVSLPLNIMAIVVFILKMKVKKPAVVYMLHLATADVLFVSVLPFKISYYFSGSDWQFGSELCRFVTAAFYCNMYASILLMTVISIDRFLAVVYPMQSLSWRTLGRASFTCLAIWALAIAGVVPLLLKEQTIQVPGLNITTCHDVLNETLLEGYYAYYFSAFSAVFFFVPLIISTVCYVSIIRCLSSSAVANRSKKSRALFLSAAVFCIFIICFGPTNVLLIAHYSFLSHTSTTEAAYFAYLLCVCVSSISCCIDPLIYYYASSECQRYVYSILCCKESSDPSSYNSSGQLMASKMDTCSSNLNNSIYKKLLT

[13] = Apparent volume of distribution in Wistar rat at 1 mg/kg, iv administered as bolus dose measured up to 24 hrs post dose by HPLC-MS/MS analysis; assay type: ADME, organism-based; details: in vivo, read-out: Vd(app); method in brief: as §2
[14] = tested on: Cavia porcellus; test: In vivo antagonist activity at PAR1 in guinea pig assessed as inhibition of TRAP-stimulated platelet aggregation at 10 mg/kg, po pretreated for 2 hrs followed by TRAP stimulation measured after 5 mins; assay type: functional
[15] = tested on: Cavia porcellus; test: In vivo antagonist activity at PAR1 in guinea pig assessed as inhibition of thrombin-stimulated platelet aggregation at 10 mg/kg, po pretreated for 2 hrs followed by thrombin stimulation measured after 5 mins; assay type: functional
[16] = tested on: Rattus norvegicus; test: Toxicity in Wistar rat assessed as behavioral abnormalities at 5 mg/kg, po measured up to 24 hrs post dose; assay type: organism-based; details: in vivo; method in brief: as §3
[17] = MRT (0 to infinity) in Wistar rat at 1 mg/kg, iv administered as bolus dose measured up to 24 hrs post dose by HPLC-MS/MS analysis; assay type: ADME, organism-based; details: in vivo; method in brief: as §2
[18] = tested on: Rattus norvegicus; test: VRT (0 to infinity) in Wistar rat at 5 mg/kg, po measured up to 24 hrs post dose by HPLC-MS/MS analysis; assay type: ADME, organism-based; details: in vivo
[19] = Apparent clearance in Wistar rat at 5 mg/kg, po measured up to 24 hrs post dose by HPLC-MS/MS analysis; assay type: ADME, organism-based; details: in vivo, read-out: CL(app) (converted); method in brief: as §2
[20] = Apparent terminal half life in Wistar rat at 1 mg/kg, iv administered as bolus dose measured up to 24 hrs post dose by HPLC-MS/MS analysis; assay type: ADME, organism-based; details: in vivo, read-out: betat1/2(app) (converted); method in brief: as §2
[21] = Tmax in Wistar rat at 5 mg/kg, po measured up to 24 hrs post dose by HPLC-MS/MS analysis; assay type: ADME, organism-based; details: in vivo; method in brief: as §2
[22] = tested on: Cavia porcellus; test: In vivo antagonist activity at PAR1 in guinea pig assessed as inhibition of thrombin-stimulated platelet aggregation at 30 mg/kg, po pretreated for 2 hrs followed by thrombin stimulation measured after 5 mins; assay type: functional
[23] = tested on: ADP-stimulated platelet aggregation; test: Toxicity in guinea pig assessed as inhibition of ADP-stimulated platelet aggregation at 30 mg/kg, po pretreated for 2 hrs followed by ADP stimulation measured after 5 mins; assay type: organism-based, Cavia porcellus; details: in vivo
[24] = tested on: ADP-stimulated platelet aggregation; test: Toxicity in guinea pig assessed as inhibition of ADP-stimulated platelet aggregation at 10 mg/kg, po pretreated for 2 hrs followed by ADP stimulation measured after 5 mins; assay type: organism-based, Cavia porcellus; details: in vivo
[25] = Cmax in Wistar rat at 1 mg/kg, iv administered as bolus dose measured up to 24 hrs post dose by HPLC-MS/MS analysis; assay type: ADME, organism-based; parameters: dose 1 mg/kg, route intravenous; details: in vivo; method in brief: as §2
[26] = tested on: Rattus norvegicus; test: Apparent volume of distribution in Wistar rat at 5 mg/kg, po measured up to 24 hrs post dose by HPLC-MS/MS analysis; assay type: ADME, organism-based; details: in vivo; method in brief: as §2
[27] = MRT (0 to infinity) in Wistar rat at 5 mg/kg, po measured up to 24 hrs post dose by HPLC-MS/MS analysis; assay type: ADME, organism-based; details: in vivo; method in brief: as §2

Drug metabolism [1]: Metabolite_Detected
AUMC [4]: 8382 ng·h/mL
Tmax [7]: 1.2 min
clearance [8]: 31.7 mL/min/kg
AUC(0-inf) [10]: 552 ng·h/mL
AUC(0-inf) [11]: 1450 ng·h/mL
IC50 [12]: 1100 nM
Vd [13]: 5.7 L/kg
MRT inf [17]: 2 h
VRT [18]: 25 ha2
CL/F [19]: 75 mL/min/kg
half-life [20]: 2 h
Tmax [21]: 2.5 h
Cmax [25]: 1730 ng/mL
Vd(app) [26]: 20 L/kg
MRT inf [27]: 5.6 h
SMILES: CC1CC[C@@H]2C(C)(C)[C@H](O)CC[C@@]2(C)[C@@H]1/C=C/c1ccc(-c2cccc(F)c2)cn1 (single isomer, unassigned)
Activity [2]: Non-Toxic
Activity [3]: 226 g
inhibition in vivo at 30 mg/kg [5]: 98.7%
Activity [6]: Non-Toxic
Activity [9]: Non-Toxic
inhibition in vivo at 10 mg/kg [14]: 87.6%
inhibition in vivo at 10 mg/kg [15]: 66.9%
Activity [16]: Non-Toxic
inhibition in vivo at 30 mg/kg [22]: 99.8%
inhibition at 5 min [23]: 4.5%
inhibition at 5 min [24]: 6.7%
